Measured values pooled from the literature.
Lines come from different studies, so protocols differ.
Target: Misshapen-like kinase 1 (MINK1, Homo sapiens, UniProt Q8N4C8)

SMILES | assay | setting | remaining binding [%]
N[C@H]1CCN(c2nccc(-c3cnn4ncccc34)n2)C1 | binding | 1 µM | 100
Cc1cnc(Nc2ccc(C(=O)N3CCC(N4CCCC4)CC3)cc2)nc1-c1cc2ccccc2s1 | binding, competition with immobilised ligand | 1 µM | 40
O=C(NCC1CCOCC1)c1n[nH]cc1NC(=O)c1c(F)cccc1F | binding, competition with immobilised ligand | 1 µM | 77
CN(c1nccc(-c2cnn3ncccc23)n1)C1CC1 | binding | 1 µM | 100
Cc1c[nH]c2nccc(Oc3c(F)cc(Nc4cc(Cl)nc(N)n4)cc3F)c12 | cell-free assay, competition with immobilised ligand | 0.1 µM | 100
CCN1CCN(Cc2ccc(C(=O)Nc3ccc(C)c(Oc4ccc5c(c4)CC(=O)N5)c3)cc2C(F)(F)F)CC1 | binding, competition with immobilised ligand | 1 µM | 100
O=C(Nc1cccnn1)N1CC(C/C=C/c2cncc(Oc3ccc(C(F)(F)F)cn3)n2)C1 | cell-free assay, competition with immobilised ligand | 1 µM | 100
COc1cnc(Nc2cccc(S(N)(=O)=O)c2)nc1N1CCN(c2ccccc2)CC1 | binding, competition with immobilised ligand | 1 µM | 76
C[C@@H](c1ccc(-n2cnc3c(N)ncnc32)cc1)N1CCc2nn(C)c(Cc3ccccc3)c2C1=O | binding, competition with immobilised ligand | 0.1 µM | 88
c1cnn2ncc(-c3ccnc(N4CCC45COC5)n3)c2c1 | binding | 1 µM | 68
O=C(NCCCN1CCOCC1)c1ccc(Nc2ncc(Cl)c(-c3ccc(Cl)s3)n2)cc1 | binding, competition with immobilised ligand | 1 µM | 20
COc1ncc2cc3ccccc3nc2c1C#N | cell-free assay, competition with immobilised ligand | 5 µM | 99
O=C(NC[C@@H]1[C@H]2CN(C(=O)OCc3cc(C(F)(F)F)cc(C(F)(F)F)c3)C[C@@H]12)c1ccc2[nH]nnc2c1 | cell-free assay, competition with immobilised ligand | 1 µM | 72
CC1CCCN1c1nccc(-c2cnn3ncccc23)n1 (stereo not shown) | binding | 1 µM | 90
CC(=O)C1=C(C)N(c2cccc(C(F)(F)F)c2)C(=O)N[C@@H]1c1ccc(C#N)nc1 | cell-free assay, competition with immobilised ligand | 1 µM | 100
CNC(=O)[C@@H]1CC[C@@H](n2c(-c3ccc4cnccc4c3)nc3ccc(C(=O)NCc4cccc(C(N)=O)c4)cc32)C1 | binding, competition with immobilised ligand | 1 µM | 94
O=C(O)[C@H]1[C@H](Cn2nnc3ccccc3c2=O)CC[C@@H]1C(=O)c1ccc(OCCC2CCOCC2)cc1 | cell-free assay, competition with immobilised ligand | 1 µM | 100
C[C@@H]1CCN(c2nccc(-c3cnn4ncccc34)n2)C1 | binding | 1 µM | 74
FC(F)(F)c1ccc2c(c1)nc(-c1cccnc1)n2C1CC1 | cell-free assay, competition with immobilised ligand | 1 µM | 100
CN(CCCC(F)(F)F)c1nccc(-c2cnn3ncccc23)n1 | binding | 1 µM | 100
CNCc1ccccc1-c1csc([C@H](C)Nc2nc(C)nc3cc(OC)c(OC)cc23)c1 | cell-free assay, competition with immobilised ligand | 1 µM | 88
O=C(c1ccc(Nc2ncc(Cl)c(-c3ccc(Cl)s3)n2)cc1)N1CCC(N2CCCC2)CC1 | binding, competition with immobilised ligand | 1 µM | 17
